Only some compounds are listed: those with a hit (about 3.9% of all), similar ones and a draw of the others.
SR-BI DiI inh = blocks mouse SR-BI lipid uptake from DiI-HDL; ldlA[mSR-BI] CHO cells, DiI-HDL uptake fluorescence, 3 h; inhibition, % at 12.5 µM; AID 488896; 320,000 compounds, 0.96% hits; Q61009;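 active = mean replicate inhibition of at least 70% and a set share of replicates each scoring 70 or more; inconclusive = meets just one of the two criteria; inactive = fails both criteria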
Target sequence (Q61009 whole entry, looked up): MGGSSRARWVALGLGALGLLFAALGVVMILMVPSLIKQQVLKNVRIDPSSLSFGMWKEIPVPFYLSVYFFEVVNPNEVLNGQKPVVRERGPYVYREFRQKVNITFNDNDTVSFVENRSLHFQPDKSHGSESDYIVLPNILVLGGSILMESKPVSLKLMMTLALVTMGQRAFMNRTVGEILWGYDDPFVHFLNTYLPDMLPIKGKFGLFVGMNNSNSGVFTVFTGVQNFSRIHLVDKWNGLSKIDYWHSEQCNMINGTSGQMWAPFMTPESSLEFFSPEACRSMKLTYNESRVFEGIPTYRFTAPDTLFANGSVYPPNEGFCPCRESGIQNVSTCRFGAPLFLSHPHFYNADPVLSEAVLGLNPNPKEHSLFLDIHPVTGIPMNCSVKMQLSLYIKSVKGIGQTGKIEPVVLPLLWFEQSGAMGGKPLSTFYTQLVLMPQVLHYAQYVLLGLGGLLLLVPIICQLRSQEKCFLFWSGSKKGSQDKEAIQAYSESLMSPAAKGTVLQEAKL
GAA850 FXN act = increases GAA850 frataxin promoter reporter activity. HEK293 lucGAA850 FXN promoter luciferase reporter, 24 h; percent of 10 µM SAHA response. activation, % at 6 µM. 360,000 compounds, 0.56% hits. AID 540364;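 active = activation above the average of all compounds screened plus 3 SD, cutoff fixed separately per campaign, cut at about 7.5% in these data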
AHR activator = activates the human aryl hydrocarbon receptor | AHR-responsive luciferase reporter cells, luminescence | 320,000 compounds, 2.5% hits | activation, % at 5 µM | P35869; in the data active = activation above about 47%
SR-BI uptake up = enhances SR-BI lipid uptake from DiI-HDL; CHO ldlA[mSR-BI] cells, DiI-HDL uptake fluorescence, 3 h; 100 = double the neutral-control signal; activation, % at 12.5 µM; 320,000 compounds, 0.096% hits; AID 504775;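 active = mean replicate activation of at least 60% and every replicate at or above 60%; inconclusive = mean or all-replicate condition met, but not both; inactive = mean below 60% and not all replicates reaching 60%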
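Material: SR-BI-overexpressing, LDLR-lacking CHO cells; schedule: compound exposure 3 h, 37 °C; reagent: DiI-labelled HDL at 10 µg/mL final; technique: bottom-read fluorescence, 550/595 nm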
HIF act = HIF pathway transcriptional activation; U2OS HRE-luciferase reporter, luminescence; normalized: DMSO 0%, desferrioxamine 100%; activation, % at 7.5 µM (by protocol); 300,000 compounds, 0.32% hits; AID 1910;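 active = mean activation of at least 10% of the iron chelator positive control signal, with at least half of replicates also reaching 10%; inconclusive = mean and replicate majority disagree about reaching 10%; inactive = mean and most replicates under 10%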
ABCB6 inh 2 = blocks the human ABCB6 transporter | Q9NP58 | K562-ABCB6 porphyrin accumulation, flow cytometry, 1 h; active compounds read low | fluorescence ratio to DMSO, % at 10 µM | 360,000 compounds, 0.19% hits;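 active = fluorescence ratio to DMSO below 75%, the collection mean minus 3 SD; inconclusive = too few cells collected in the well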;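 also: signal is porphyrin accumulated inside mitochondria; lower ratio means ABCB6 inhibition with less porphyrin fluorescence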
GAA30 FXN cntr = GAA30 FXN promoter activation counter-screen; activation, % at 6 µM; shares compounds with GAA850 FXN act; HEK293 lucGAA30 FXN promoter luciferase, 24 h; DMSO = 0%, 5 µM ipriflavone = 100%; 1,900 compounds, 66% hits;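 active = mean activation above the mean of solvent-only control wells plus 3 SD, cut at about 22% in these data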;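 also: counterscreen of GAA850 promoter hits where activity marks nonselective or luminescence artifacts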
GAA850 confirm = confirmation of GAA850 frataxin (FXN) promoter activators. HEK293 lucGAA850 FXN promoter luciferase reporter, 24 h; 100% = activation by SAHA. 1,900 compounds, 86% hits. shares compounds with GAA850 FXN act. activation, % at 6 µM;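 active = mean activation above a set limit taken from the primary screen, cut at about 8% in these data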
Each line names hits and unclear results; the compound was inactive in the other large screens (follow-up assays come after a bar, where shown).

Cn1cc(CN2CCCC(C(=O)c3cccs3)C2)c(-c2cccc(Cl)c2)n1 (centres undefined)	none
CC(=O)c1cc2c(cc1NC(=O)CSc1ncccn1)OCO2	none (no result: SR-BI DiI inh, AHR activator, SR-BI uptake up, HIF act)
COc1ccc(CCN(C)C(=O)CCc2nnc(-c3ccccc3)o2)cc1OC	GAA850 FXN act 9.3 | GAA30 FXN cntr 110 | GAA850 confirm 31
Cc1cc(Cl)c2oc(C(=O)N3CCN(C(=O)c4ccco4)CC3)c(C)c2c1	GAA850 FXN act 9.8 | GAA30 FXN cntr 114 | GAA850 confirm 40
N/C(=N\OC(=O)COc1ccccc1)c1ccccn1	none
Cc1cccc(NC(=O)Nc2ccccc2[N+](=O)[O-])n1	GAA850 FXN act 9.3 | GAA30 FXN cntr 67 | GAA850 confirm 25
COc1cccc(C(=O)Oc2c(CN3CCOCC3)cc(Cl)c3cccnc23)c1	GAA850 FXN act 8.2 | GAA30 FXN cntr inactive | GAA850 confirm 8.3
Cc1occc1C(=O)NCc1ccccc1F	none
O=C(c1ccccc1)c1ccc2nc(-c3ccc(NC(=O)c4ccccc4F)cc3)[nH]c2c1	none
Cc1cccc(NC(=O)Nc2ccc(C#N)cc2)n1	GAA850 FXN act 20 (no result: SR-BI DiI inh, SR-BI uptake up) | GAA30 FXN cntr 103 | GAA850 confirm 105
CCOc1ccc(C2C(C(=O)c3ccc(C)o3)=C(O)C(=O)N2c2nc(C)c(C(=O)OC)s2)cc1 (centres undefined)	GAA850 FXN act 7.6 | GAA30 FXN cntr 33 | GAA850 confirm 18
O=C1CC(c2ccc(Cl)cc2)SC(N(c2ccccc2)c2ccccc2)=N1 (centres undefined)	none
NNC(=O)CN1C(c2ccccc2Br)=Nc2ccc(Br)cc2C1c1ccccc1 (centres undefined)	GAA850 FXN act 9.2 | GAA30 FXN cntr inactive | GAA850 confirm 8.7
Cc1ccccc1CCN(C(=O)c1csnn1)C(C(=O)NC1CCCC1)c1ccncc1 (centres undefined)	GAA850 FXN act 14 (no result: SR-BI DiI inh, SR-BI uptake up) | GAA30 FXN cntr inactive | GAA850 confirm inactive
CCCN(CC(=O)Nc1ccc(F)c(F)c1F)Cc1cc(=O)n2ccsc2n1	none
O=C1c2cccc3c([N+](=O)[O-])ccc(c23)C(=O)N1CCc1ccccn1	none
COc1ccc2[nH]c(=O)c3c(c2c1)OC(C)(C)C=C3	none
CCCc1cc(=O)oc2cc(OCC(=O)N3C[C@H]4C[C@@H](C3)c3cccc(=O)n3C4)c(Cl)cc12	none
O=C(N/N=C/C(Br)=C/c1ccccc1)c1ccccc1F	GAA850 FXN act 8.5 | GAA30 FXN cntr 110 | GAA850 confirm 42
CC(=O)N1CCN(c2ccc(NC(=O)c3ccc(C)c([N+](=O)[O-])c3)cc2)CC1	none
COc1cccc(N2CCN(C(=O)CN3C(=O)NC4(CCCC4)C3=O)CC2)c1	none
Cc1ccc(-c2noc(-c3ccccc3F)n2)cc1	GAA850 FXN act 8.1 | GAA30 FXN cntr 135 | GAA850 confirm 45
N/C(=N\N=C\c1cccc(O)c1)c1nonc1N	GAA850 FXN act 7.9 | GAA30 FXN cntr 128 | GAA850 confirm 21
CCCCC(=O)Nc1nn(CC(C)C)c2nc3ccccc3cc12	none
COc1cc(C(=O)N=c2sc3ccccc3n2C)cc(OC)c1OC	SR-BI DiI inh inconclusive
COC(C[C@@H](O)CC(=O)[C@@H](C)OCc1ccccc1)OC	none (no result: AHR activator)
CC(C)Cc1ccc(C(C)C(N)=NCCc2ccccc2)cc1 (centres undefined)	GAA850 FXN act 11 (no result: AHR activator) | GAA30 FXN cntr inactive | GAA850 confirm 36
O=C1[C@H]2[C@@H](c3ccc(F)cc3)N3C(=O)N(c4ccccc4)C(=O)[C@@]3(Cc3ccccc3)[C@H]2C(=O)N1C1CCCCC1	GAA850 FXN act 10 | GAA30 FXN cntr 23 | GAA850 confirm inactive
CC(C)(CO)NC(=O)c1ccc2c(c1)C(=O)c1ccccc1-2	none
Cc1cc(Cl)c2oc(C(=O)N3CCOCC3)c(C)c2c1	none (no result: SR-BI DiI inh, AHR activator, SR-BI uptake up, HIF act)
COc1cccc(C(=O)NCCCNC(=O)c2cccc(OC)c2)c1	none
CC1=CC(C)(C)Nc2ccc(OC(=O)CN3C(=O)c4ccccc4C3=O)cc21	GAA850 FXN act 8.7 | GAA30 FXN cntr inactive | GAA850 confirm 18
CCCN1CCN(C(c2cc3cc(OCC)ccc3[nH]c2=O)c2nnnn2C2CCCCC2)CC1 (centres undefined)	GAA850 FXN act 11 | GAA30 FXN cntr inactive | GAA850 confirm 7.9
CCCCN1C(=O)/C(=C/C=C2/CC(C)(C)CN2C)SC1=S	GAA850 FXN act 8.6 | GAA30 FXN cntr 95 | GAA850 confirm 33
O=C1C2C3C=CC(C4CC34)C2C(=O)N1/N=C/c1ccc([N+](=O)[O-])o1 (centres undefined)	GAA850 FXN act 9.6 | GAA30 FXN cntr inactive | GAA850 confirm 12
CCCC(=O)Nc1ccccc1NC(=O)c1ccc2c(c1)OCO2	none
Cc1n[nH]c(C)c1S(=O)(=O)N(CC(=O)NC1CCCC1)c1ccc(C(C)C)cc1	GAA850 FXN act 8.2 (no result: HIF act) | GAA30 FXN cntr inactive | GAA850 confirm 9.5
COc1ccc(C2=NS(=O)(=O)N(C)C(C(=O)Nc3ccc(OC)c(OC)c3)=C2)cc1	none
CCOC(=O)c1ccc(NC(=O)c2nn(CC)cc2Br)cc1	none
COc1ccc2c(c1)sc(=N)n2C	none
O=c1oc(-c2ccccc2)nc2sc3c(c12)CCCC3	none
O=C(COc1ccc2ccc(=O)oc2c1)N1CCN(C(=O)C2COc3ccccc3O2)CC1 (centres undefined)	none
CCN(CC(=O)Nc1ccc(N2CCOCC2)cc1)C(=O)Cc1ccccc1	none (no result: HIF act)
Cn1ccc(=S)c2ccccc21	none
Cc1ccc(-c2nnn(CC(=O)N(CC3CCCO3)C(C(=O)NC3CCCCC3)c3ccc(F)cc3)n2)o1 (centres undefined)	GAA850 FXN act 8.3 | GAA30 FXN cntr 22 | GAA850 confirm 8.4
Cc1cc(C(=O)CSc2nnc(Nc3ccccc3)s2)c(C)n1CC1CCCO1 (centres undefined)	none
O=C(O)c1cccc(N/N=C/c2sc(N3CCOCC3)nc2-c2ccccc2)c1	GAA850 FXN act 11 | GAA30 FXN cntr 133 | GAA850 confirm 39
COc1cccc(N2CCN(C(=O)c3cccc(N4C(=O)NC5CC4(C)Oc4c(OC)cccc45)c3)CC2)c1 (centres undefined)	none
Cc1cccc(/C(N)=N/OC(=O)c2ccc3c(c2)OCO3)c1	GAA850 FXN act 7.9 | GAA30 FXN cntr 105 | GAA850 confirm 39
COc1cc(C(=O)Oc2c(CN3CCOCC3)cc(Cl)c3cccnc23)cc(OC)c1OC	GAA850 FXN act 18 | GAA30 FXN cntr inactive | GAA850 confirm 24

Screening results as filed in PubChem.
